pIC50: −log10 of the molar value.
Key:
[1] = tested on: OCT4; test: NCCIT-OCT4 response element-driven luciferase reporter assay; type: cell-based, human; conditions: for induction of OCT4 expression in NCCIT-OCT4 reporter cell line: histone demethylase inhibitors incubated for 48 h
[2] = tested on: NANOG; test: NCCIT-NANOG response element-driven luciferase reporter assay; type: cell-based, human
[3] = tested on: hPSCs; test: Viability and maintenance of hPSCs after single cell expansion; type: cell-based, human; conditions: 10 μM
[4] = tested on: human primary fibroblasts; test: OSKM episomal reprogramming, TRA-1-60+ colonies counting; type: cell-based
In short: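 Human primary fibroblasts, including OSKM-resistant lines and fibroblasts carrying an LTR7-EGFP promoter reporter, transfected with episomal OSKM with or without test compound; OSKM-only fibroblasts serve as comparison. ESC-like colonies stained for TRA-1-60, and reprogramming efficiency taken as the count of TRA-1-60-positive colonies.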

[5] = tested on: methylated H3K4; test: In vitro H3K4 methylation assay; type: biochemical; conditions: micromolar concentrations
[6] = tested on: KDM5; test: KDM5 demethylase activity/inhibition assay; type: biochemical
[7] = tested on: KDM4; test: KDM4 demethylase activity/inhibition assay; type: biochemical
[8] = molecular target: LSD1 (Homo sapiens, UniProt O60341); test: LSD1 activity/inhibition assay; type: biochemical
[9] = tested on: human fibroblasts; test: qRT-PCR of reprogramming-associated genes in human fibroblasts; type: cell-based
[10] = molecular target: KDM5C (Homo sapiens, UniProt P41229); test: Demethylase assay on KDM5C immunoprecipitated from cells; type: biochemical
[11] = tested on: KDM5D; test: Demethylase assay on KDM5D immunoprecipitated from cells; type: biochemical

Chain of KDM5C (P41229 whole entry): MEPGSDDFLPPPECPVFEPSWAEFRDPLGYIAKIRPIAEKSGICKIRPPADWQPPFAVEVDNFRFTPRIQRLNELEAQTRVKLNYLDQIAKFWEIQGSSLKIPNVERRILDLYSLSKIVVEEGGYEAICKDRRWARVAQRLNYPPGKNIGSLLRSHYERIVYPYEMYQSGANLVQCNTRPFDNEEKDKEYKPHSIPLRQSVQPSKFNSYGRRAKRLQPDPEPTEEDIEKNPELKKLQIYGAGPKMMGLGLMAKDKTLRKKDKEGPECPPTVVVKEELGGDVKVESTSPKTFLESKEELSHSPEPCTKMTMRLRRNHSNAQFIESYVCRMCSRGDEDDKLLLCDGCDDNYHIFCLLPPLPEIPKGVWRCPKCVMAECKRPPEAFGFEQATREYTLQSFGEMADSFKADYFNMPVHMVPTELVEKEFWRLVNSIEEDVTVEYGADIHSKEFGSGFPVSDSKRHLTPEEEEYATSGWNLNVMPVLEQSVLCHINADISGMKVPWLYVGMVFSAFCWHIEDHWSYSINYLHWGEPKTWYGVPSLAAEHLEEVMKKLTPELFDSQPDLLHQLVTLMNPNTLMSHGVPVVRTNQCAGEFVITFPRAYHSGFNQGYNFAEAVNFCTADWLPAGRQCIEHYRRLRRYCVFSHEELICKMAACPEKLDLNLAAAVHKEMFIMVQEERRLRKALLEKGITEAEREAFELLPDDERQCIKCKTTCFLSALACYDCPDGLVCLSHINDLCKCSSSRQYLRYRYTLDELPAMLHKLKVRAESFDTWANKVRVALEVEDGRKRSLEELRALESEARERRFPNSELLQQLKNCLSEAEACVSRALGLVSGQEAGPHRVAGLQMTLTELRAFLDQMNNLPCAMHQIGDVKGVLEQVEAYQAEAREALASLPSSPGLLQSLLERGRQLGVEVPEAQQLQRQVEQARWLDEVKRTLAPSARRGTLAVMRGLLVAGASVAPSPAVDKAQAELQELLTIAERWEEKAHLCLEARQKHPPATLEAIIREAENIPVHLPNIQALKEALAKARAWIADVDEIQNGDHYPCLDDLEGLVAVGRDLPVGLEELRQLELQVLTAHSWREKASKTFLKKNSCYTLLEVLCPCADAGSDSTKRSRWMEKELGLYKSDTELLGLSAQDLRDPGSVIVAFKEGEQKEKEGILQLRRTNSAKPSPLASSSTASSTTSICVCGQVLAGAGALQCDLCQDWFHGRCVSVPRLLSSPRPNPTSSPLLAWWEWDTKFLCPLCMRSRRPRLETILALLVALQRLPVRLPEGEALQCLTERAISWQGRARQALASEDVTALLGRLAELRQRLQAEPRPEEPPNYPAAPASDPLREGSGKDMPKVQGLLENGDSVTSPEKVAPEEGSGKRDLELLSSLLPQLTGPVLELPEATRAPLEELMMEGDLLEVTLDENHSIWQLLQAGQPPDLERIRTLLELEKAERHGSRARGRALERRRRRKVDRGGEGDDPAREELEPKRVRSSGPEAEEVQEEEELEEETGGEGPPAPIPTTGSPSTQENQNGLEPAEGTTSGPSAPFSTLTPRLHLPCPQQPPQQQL

Compound: Cc1ccc(-c2nc3ccc(C)cn3c2CC(=O)N(C)C)cc1 [zolpidem, reference compound]
- induction in NCCIT-OCT4 reporter cells ([1]; 10 μM, 48 h): ~2 fold
- induction in NCCIT-NANOG reporter cells ([2]; 10 μM, 48 h): ~2 fold
- maintenance of iPSCs [3]: promoted the maintenance
- iPSC-like colonies in fibroblasts resistant to OSKM-mediated reprogramming ([4]; 10 μM, with OSKM): appeared
- protection of H3K4 methylation [5]: protected
- inhibition of KDM5 ([6]; micromolar concentrations): inhibited
- inhibition of KDM4 ([7]; micromolar concentrations): inhibited
- inhibition of LSD1 activity [8]: could not be detected

Compound: Clc1ccc(N/N=C(\c2ccccc2)c2ccccn2)nc1 [JIB-04]
- induction of OCT4 expression in NCCIT-OCT4 reporter cell line [1]: 5 fold

Compound: Cc1ccc(-c2cn3cc(C)ccc3n2)cc1 [O4I3, 6-methyl-2-(p-tolyl)imidazo[1,2-a]pyridine]
- induction of OCT4 ([1]; NCCIT-OCT4 reporter cells, low nanomolar doses, compared with untreated cells): ~10 fold
- induction of NANOG ([2]; NCCIT-NANOG reporter cells, low nanomolar doses, compared with untreated cells): ~10 fold
- increase of CDH1 mRNA ([9]; human fibroblasts): about 100 fold
- induction of NANOG mRNA ([9]; human fibroblasts): approximately 10 fold
- increase of SOX2 mRNA ([9]; human fibroblasts, 50 nM): about 100 fold
- induction of OCT4 mRNA ([9]; human fibroblasts, 50 nM): approximately 10 fold
- CDH1 mRNA level versus hPSCs ([9]; treated human fibroblasts): approximately 10%
- NANOG mRNA level versus hPSCs ([9]; treated human fibroblasts): ~1%
- OCT4 mRNA level versus hPSCs ([9]; treated human fibroblasts): ~0.1%
- SOX2 mRNA level versus hPSCs ([9]; treated human fibroblasts): ~1%
- increase of the number of TRA-1-60-positive colonies ([4]; 50 nM added to OSKM, HF1 and HF2, compared with OSKM-only-treated fibroblasts): 10–20 times
- iPSC-like colonies in fibroblasts resistant to OSKM-mediated reprogramming ([4]; HFF-LTR7-EGFP and HF4, with OSKM): appeared
- episome-based reprogramming efficiency ([4]; with compound, from ∼0.01% without): ~0.1%
- pIC50 ([6]; read-out: KDM5 IC50, whole-cell nuclear extraction): 9.10
- pIC50 ([7]; read-out: KDM4 IC50, whole-cell nuclear extraction): 6.60
- inhibition of LSD1 activity [8]: could not be detected
- inhibitory effect on LSD1 ([8]; even at a concentration of 100 μM): hardly detected
- fold less potent IC50 on KDM5C than on KDM5A [10]: 40 fold
- fold less potent IC50 on KDM5D than on KDM5A [11]: 20 fold

Compound: CC(C)c1c(-c2ccccc2)[nH]c2c(C#N)cnn2c1=O [CPI-455]
- induction of OCT4 expression in NCCIT-OCT4 reporter cell line [1]: 3 fold
